pKd: −log10 of the molar value.
Tests used:
CYP199A4 F182A/P90A = assay: H2O2-dependent O-demethylation of benzoic acid derivatives, F182A/P90A; assay type: biochemical, Rhodopseudomonas palustris; conditions: catalyzed by F182A/P90A; P450 1 μM, substrate 2 mM, H2O2 10 mM, Tris-HCl pH 7.4, 30 °C
In short: (§1)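 Purified CYP199A4 double mutant (1 μM), a methoxy-substituted benzoic acid substrate (2 mM) and H2O2 (10 mM, the only oxidant) in Tris–HCl pH 7.4 at 30 °C. Demethylation and further-oxidation products are quantified against a benzophenone internal standard and expressed as turnover number per P450.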

CYP199A4 (wild type) = conditions: WT CYP199A4; cited from earlier work
CYP199A4 F182A/D251E = assay: H2O2-dependent O-demethylation, F182A/D251E; assay type: biochemical, Rhodopseudomonas palustris
In short: (§2)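 Enzyme (1 μM) is reacted with methoxy-substituted benzoic acid substrate (2 mM) and H2O2 (10 mM) as sole oxidant, in Tris–HCl pH 7.4 at 30 °C. Demethylation products are quantified chromatographically against a benzophenone internal standard, and activity is expressed as turnover number.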

CYP199A4 F182A/D251H = assay: H2O2-dependent O-demethylation, F182A/D251H; assay type: biochemical, Rhodopseudomonas palustris
In short: as §2

[1] = system: engineered CYP199A4 peroxygenase variants; assay: O-demethylation by the library of engineered CYP199A4 peroxygenase variants; assay type: biochemical, Rhodopseudomonas palustris; conditions: H2O2-dependent reaction
CYP199A4 F182A/V355A = assay: H2O2-dependent O-demethylation of benzoic acid derivatives, F182A/V355A; assay type: biochemical, Rhodopseudomonas palustris; conditions: catalyzed by F182A/V355A
In short: as §1

CYP199A4 F182A = molecular target: T1, CYP199A4 F182A (Rhodopseudomonas palustris, UniProt Q2IU02, F183A); assay: UV-visible spectral titration of substrate binding
T1 sequence (Q2IU02 1-410 F183A): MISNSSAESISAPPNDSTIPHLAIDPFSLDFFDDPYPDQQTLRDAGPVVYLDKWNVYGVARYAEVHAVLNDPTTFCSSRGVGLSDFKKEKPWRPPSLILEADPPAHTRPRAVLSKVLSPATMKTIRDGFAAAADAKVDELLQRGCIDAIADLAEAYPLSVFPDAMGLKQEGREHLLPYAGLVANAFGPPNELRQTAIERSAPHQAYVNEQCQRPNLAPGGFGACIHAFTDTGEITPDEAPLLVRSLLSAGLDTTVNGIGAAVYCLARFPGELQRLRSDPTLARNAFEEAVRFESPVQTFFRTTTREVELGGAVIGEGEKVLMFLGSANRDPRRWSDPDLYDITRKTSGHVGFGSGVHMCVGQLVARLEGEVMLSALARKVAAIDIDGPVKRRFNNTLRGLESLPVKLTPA

Row | SMILES | O-demethylation / conversion by the examined CYP199A4 variants (in words) [1] | also measured
1 | COc1ccc(C(=O)O)cc1 [Compound 1, 4-methoxybenzoic acid] | – | TON of demethylation product (CYP199A4 F182A/P90A): 1100 μM (μM P450)^−1; catalytic turnover number (TON) of H2O2-dependent demethylation (CYP199A4 (wild type)): 6 μM (μM P450)^−1; reduction of catalytic activity compared with F182A (CYP199A4 F182A/D251E): 50 fold; reduction of catalytic activity compared with F182A (CYP199A4 F182A/D251H): 50 fold
2 | COc1cccc(C(=O)O)c1 [Compound 2, 3-methoxybenzoic acid] | can be demethylated | –
3 | COc1ccccc1C(=O)O [Compound 3, 2-methoxybenzoic acid] | no reaction product was detected | –
4 | COc1cc(OC)cc(C(=O)O)c1 [Compound 6, 3,5-dimethoxybenzoic acid] | can be demethylated | –
5 | COc1ccc(OC)c(C(=O)O)c1 [Compound 7, 2,5-dimethoxybenzoic acid] | not converted | –
6 | COc1cccc(C(=O)O)c1OC [Compound 8, 2,3-dimethoxybenzoic acid] | not converted | –
7 | COc1cc(C(=O)O)cc(OC)c1OC [Compound 9, 3,4,5-trimethoxy benzoic acid] | no conversions detected | –
8 | COc1ccc(C(=O)O)cc1C [Compound 11, 3-methyl-4-methoxybenzoic acid] | – | TON of demethylation (CYP199A4 F182A/V355A; P450 1 μM, substrate 2 mM, H2O2 10 mM, Tris-HCl pH 7.4, 30 °C): 1290 μM (μM P450)^−1
9 | COc1c(C)cc(C(=O)O)cc1C [Compound 12, 3,5-dimethyl-4-methoxy benzoic acid] | – | pKd (CYP199A4 F182A): 3.91; product formed (in words) (CYP199A4 F182A/V355A; H2O2-dependent reaction): a single product (not 3,5-dimethyl-4-hydroxybenzoic acid)
10 | COc1c(Cl)cc(C(=O)O)cc1Cl [Compound 15, 3,5-dichloro-4-methoxy benzoic acid] | no conversions detected | –
11 | COc1ccc(C(=O)O)cc1[N+](=O)[O-] [Compound 17, 4-methoxy-3-nitrobenzoic acid] | – | TON of demethylation product (CYP199A4 F182A/P90A): 926 μM (μM P450)^−1; TON of over-oxidation product 4,5-dihydroxy-3-nitrobenzoic acid (CYP199A4 F182A/P90A): 416 μM (μM P450)^−1
12 | COc1cc(C(=O)O)ccc1O [Compound 20, 4-hydroxy-3-methoxybenzoic acid] | not demethylated | –
13 | COc1cc(C(=O)O)cc(OC)c1O [Compound 21, 4-hydroxy-3,5-dimethoxybenzoic acid] | did not convert | –

Source: PMC11134341 (Chemical Science, 2024)
